Published values collected from several papers.
Protocols differ between the studies behind these lines.

With `COc1cc2c(cc1O)CCN(Cc1cccc(O)c1)C2` the GI50 was over 100 µM (DU-145; cell growth or viability, WST-1; 96 h).
For `C[C@@H](NC(=O)[C@H](CCCCNC(=O)C(F)(F)F)NS(C)(=O)=O)C(=O)N[C@@H](CCCNC(=N)N)C(N)=O`, the EC50 was 21.2 to 28.1 µM (Jurkat; cell growth or viability, MTT; 72 h).
`COc1cccc(Oc2ccccc2NC(=O)CNC(=O)c2cccc3ccccc23)c1` has a GI50 of 0.112 µM (SF-295; cell growth or viability, SRB; 48 h).
With `Cn1cc(C(c2ccc(C(=O)O)cc2)c2cn(C)c3ccccc23)c2ccccc21` the inhibition was 95% (LNCaP; cell growth or viability, MTT; 100 µM, 48 h).
With `CC(C)C[C@H](NC(=O)[C@H](Cc1ccccc1)NC(=O)c1cnccn1)B(O)O` the IC50 was 0.0037 µM (MOLT-4; cell growth or viability, ATP luminescence).
For `COc1ccc2c(N(C)c3ccc(/C(C)=N/OCCN)cc3)c3c(Cl)coc3nc2c1`, the inhibition was 70% (LNCaP; cell migration; 1 µM, 24 h).
`COc1ccc(-c2ccc(-c3ccc(C(=N)N)nc3)s2)cc1Cl` gave a GI50 of 1.8 µM (SF-295; cell growth or viability, SRB).
The IC50 of `COc1cc(Nc2nccc(-c3cnn4nc(OC)ccc34)n2)cc(C(F)(F)F)c1` is reported as 0.27 µM (MOLT-4; cell growth or viability, ATP luminescence).
For `COc1cc2c(cc1OS(N)(=O)=O)CCN(Cc1cccc(C)c1)C2`, the GI50 was 41.7 µM (DU-145; cell growth or viability, WST-1; 96 h).
The inhibition of `O=C(O)c1ccc(C(c2c[nH]c3ccccc23)c2c[nH]c3ccccc23)cc1` is reported as 34% (DU-145; cell growth or viability, MTT; 100 µM, 48 h).
`COc1cc2c(cc1O)CCN(Cc1cccc([N+](=O)[O-])c1)C2` gave a GI50 of over 100 µM (DU-145; cell growth or viability, WST-1; 96 h).
The inhibition of `CC(C)n1cc(C(c2ccc(/C=C/C(=O)O)s2)c2cn(C(C)C)c3ccccc23)c2ccccc21` is reported as 94% (DU-145; cell growth or viability, MTT; 100 µM, 48 h).
The GI50 of `COc1ccc(CN2CCc3cc(OS(N)(=O)=O)c(OC)cc3C2)cc1OC` is reported as 8.54 µM (DU-145; cell growth or viability, WST-1; 96 h).
The inhibition of `O=C(O)/C=C/c1ccc(C(c2c[nH]c3ccccc23)c2c[nH]c3ccccc23)s1` is reported as 55% (DU-145; cell growth or viability, MTT; 100 µM, 48 h).
With `COc1ccc(-c2ccc(-c3ccc(C(=N)N)nc3)s2)cc1` the GI50 was 1.71 µM (SF-295; cell growth or viability, SRB).
